Here are results for 16 compounds from ChEMBL document CHEMBL2375346, “Lanostane triterpenoids from the mushroom Naematoloma fasciculare” (J Nat Prod, 2013).

pIC50: −log10 of the molar value. Calls of active or inactive are those of the source. The calls are words filed in the database; no cut-off is given here. Bounds are passed on as bounds.

The term pIC50 denotes the negative decadic logarithm of the IC50, by convention in mol/L.

For data set [1], the system named is A549. In words: Cytotoxicity against human A549 cells assessed as growth inhibition by SRB assay. It is filed as functional, cell-based. The essentials:
(§1)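 Human cancer lines supplied by NCI. Cytotoxicity was measured by sulforhodamine B (SRB) assay at KRICT, with doxorubicin as positive control. IC50 reported.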

Data set [2] deals with BV-2. Description: Antiinflammatory activity in mouse BV2 cells assessed as inhibition of LPS-induced nitrite production incubated for 30 mins prior to LPS challenge measured after 24 hrs by Griess assay. Type of data set: functional, cell-based. The essentials: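 BV-2 murine microglia seeded at 3 × 10^4 cells/well, grown 24 h, then pretreated with compound for 30 min before 100 ng/mL LPS stimulation for a further 24 h. Nitrite in the medium was read by Griess reaction (1% sulfanilamide, 0.1% N-1-naphthylethylenediamine dihydrochloride in 5% phosphoric acid), with absorbance at 540 nm after 10 min against a sodium nitrite standard. L-NMMA was the positive control. IC50 reported.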

The subject of data set [3] is SK-MEL-2. In words: Cytotoxicity against human SK-MEL-2 cells assessed as growth inhibition by SRB assay. It is filed as functional, cell-based. The essentials: as §1
In data set [4] the test system is BV-2. In words: Cytotoxicity against mouse BV2 cells assessed as cell viability by MTT assay. Type of data set: cell-based. In short, it runs like this: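 Viability of BV-2 microglia was measured by MTT assay in parallel with the LPS-stimulated NO experiment: 3 × 10^4 cells/well, 30 min compound pretreatment, then 100 ng/mL LPS for 24 h.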
(In general: Formazan colour is commonly taken as a measure of viable cells.)

In data set [5] the test system is HCT-15. Description: Cytotoxicity against human HCT15 cells assessed as growth inhibition by SRB assay. It is filed as functional, cell-based. The essentials:
as §1
On the technique in general: Sulforhodamine B stains cellular protein and so reports cell mass.

In data set [6] the test system is SK-OV-3. In words: Cytotoxicity against human SKOV3 cells assessed as growth inhibition by SRB assay. Type of data set: functional, cell-based. The essentials: as §1

Take `CC(C)(O)[C@H](O)CC[C@@H](CO)[C@H]1CC[C@@]2(C)C3=C(C[C@H](O)[C@]12C)[C@@]1(C)C[C@@H](O)[C@H](O)C(C)(C)[C@@H]1CC3`: the negative logarithm of the IC50 (pIC50) in data set [1] is 5.63; in data set [3], 5.64; in data set [5], 5.51; in data set [6] it was 5.55. Besides, the outcome in data set [2] was inactive. The Activity entry in data set [4] was “Toxic”.

On to `C[C@H](CC[C@@H](O)C(C)(C)O)[C@H]1CC[C@@]2(C)C3=C(C[C@H](O)[C@]12C)[C@@]1(C)C[C@@H](O)[C@H](OC(=O)C[C@@](C)(O)CC(=O)O)C(C)(C)[C@@H]1CC3`, for which the negative logarithm of the IC50 (pIC50) in data set [1], in data set [3], in data set [5] and in data set [6] was below 4.52 in each case. For the same compound, the outcome in data set [2] was inactive.

As for `COC(=O)CNC(=O)CC(C)(O)CC(=O)O[C@H]1[C@H](O)C[C@]2(C)C3=C(CC[C@H]2C1(C)C)[C@]1(C)CC[C@H]([C@H](CO)CC[C@@H](O)C(C)(C)O)[C@@]1(C)[C@@H](O)C3` (some centres not stated), the negative-log IC50 (pIC50) was below 4.52 in data set [1], 5.04 in data set [3], below 4.52 in data set [5] and below 4.52 in data set [6]. In data set [2], the outcome was inactive.

Regarding `CC(C)(O)[C@H](O)CC[C@@H](CO)[C@H]1CC[C@@]2(C)C3=C(C[C@H](O)[C@]12C)[C@@]1(C)C[C@@H](O)[C@H](O)C(C)(C)[C@@H]1CC3=O`, the pIC50 in data set [1] was 5.40; in data set [2], 4.30; in data set [3], 5.32; in data set [5], 5.07; in data set [6], 5.13. Further, in data set [4], the Activity entry is “Non-toxic”.

Take `C[C@H](CC[C@@H](O)C(C)(C)O)[C@H]1CC[C@@]2(C)C3=C(C[C@H](O)[C@]12C)[C@@]1(C)C[C@@H](O)[C@H](O)C(C)(C)[C@@H]1CC3`: the pIC50 in data set [1] was 5.11; in data set [3], 5.29; in data set [5], 5.09; in data set [6] it was 5.07. Besides, the outcome in data set [2] was inactive. In addition, the Activity result in data set [4] is listed as “Toxic”.

As for `COC(=O)CNC(=O)CC(C)(O)CC(=O)O[C@@H]1C[C@]2(C)C3=C(CC[C@H]2C(C)(C)[C@H]1O)[C@]1(C)CC[C@H]([C@H](CO)CC[C@@H](O)C(C)(C)O)[C@@]1(C)[C@@H](O)C3` (some centres not stated), the pIC50 in data set [1] is below 4.52; in data set [3], 5.24; in data set [5], below 4.52; in data set [6] it was below 4.52. For the same compound, in data set [2], the result was inactive. Further, the Activity entry in data set [4] is given as “Toxic”.

For `CC(C)(O)[C@H](O)CC[C@@H](CO)[C@H]1CC[C@@]2(C)C3=C(C[C@H](O)[C@]12C)[C@@]1(C)C[C@@H](O)[C@H](OC(=O)C[C@@](C)(O)CC(=O)O)C(C)(C)[C@@H]1CC3`, the pIC50 in data set [1], in data set [3], in data set [5] and in data set [6] was below 4.52 each time. Moreover, the result in data set [2] was inactive. The Activity result in data set [4] was “Non-toxic”.

With `CC(C)(O)[C@H](O)CC[C@@H](CO)[C@H]1CC[C@]2(C)[C@]1(C)[C@@H](O)C=C1[C@]23O[C@H]3C[C@H]2C(C)(C)[C@@H](O)[C@H](O)C[C@]12C`, the pIC50 is 5.18 in data set [1], 5.08 in data set [3], 5.07 in data set [5] and 5.15 in data set [6]. Further, the result in data set [2] was inactive. The Activity entry in data set [4] is on record as “Non-toxic”.

On to `COC(=O)CNC(=O)CC(C)(O)CC(=O)O[C@H]1[C@H](O)C[C@]2(C)C3=C(CC[C@H]2C1(C)C)[C@]1(C)CC[C@H]([C@H](C)CC[C@@H](O)C(C)(C)O)[C@@]1(C)[C@@H](O)C3` (some centres not stated), for which the pIC50 in data set [1] was below 4.52; in data set [3], 5.07; in data set [5], below 4.52; in data set [6] it was below 4.52. In data set [2], the result was inactive. Further, the Activity entry in data set [4] is listed as “Toxic”.

Consider `COc1cccc2c1C(=O)c1c(O)c3c(c(O)c1C2=O)C[C@@](O)(C(=O)CO)C[C@@H]3O[C@H]1C[C@H](N)[C@H](O)[C@H](C)O1` [DOXORUBICIN], for which the pIC50 in data set [1] is 7.70; in data set [3], 8.00; in data set [5], 6.89; in data set [6], 8.00.

Consider `CC(C)(O)[C@H](O)CC[C@@H](CO)[C@H]1CC[C@@]2(C)C3=C(CC(=O)[C@]12C)[C@@]1(C)C[C@@H](O)[C@H](O)C(C)(C)[C@@H]1CC3`, for which the pIC50 was below 4.52 in data set [1], below 4.52 in data set [3], below 4.52 in data set [5] and 5.10 in data set [6]. The outcome in data set [2] was inactive. For the same compound, in data set [4], the Activity result is given as “Toxic”.

For `C[C@H](CC[C@@H](O)C(C)(C)O)[C@H]1CC[C@@]2(C)C3=C(C[C@H](O)[C@]12C)[C@@]1(C)C[C@@H](OC(=O)CC(C)(O)CC(=O)O)[C@H](O)C(C)(C)[C@@H]1CC3` (some centres not stated), the pIC50 in data set [1] was 4.57; in data set [2] it was 4.03; in data set [3] it was 4.78; in data set [5] it was 4.55; in data set [6], 4.65. In data set [4], the Activity entry was “Non-toxic”.

With `CC(C)(O)[C@H](O)CC[C@@H](CO)[C@H]1CC[C@@]2(C)C3=C(C[C@H](O)[C@]12C)[C@@]1(C)C[C@@H](OC(=O)C[C@@](C)(O)CC(=O)O)[C@H](O)C(C)(C)[C@@H]1CC3`, the pIC50 was 4.59 in data set [1], 4.60 in data set [3], 4.55 in data set [5] and 4.79 in data set [6]. Moreover, the outcome in data set [2] was inactive. Also, the Activity result in data set [4] is reported as “Non-toxic”.

Consider `C[C@H](CC[C@@H](O)C(C)(C)O)[C@H]1CC[C@@]2(C)C3=C(CC(=O)[C@]12C)[C@@]1(C)C[C@@H](O)[C@H](O)C(C)(C)[C@@H]1CC3`, for which the pIC50 in data set [1] is below 4.52; in data set [3], below 4.52; in data set [5], below 4.52; in data set [6], 5.01. In addition, the result in data set [2] was inactive. Moreover, in data set [4], the Activity entry is listed as “Non-toxic”.

For `CC(C)(O)[C@H](O)CC[C@@H](CO)[C@H]1CC[C@@]2(C)C3=CC[C@H]4C(C)(C)[C@@H](O)[C@H](O)C[C@]4(C)C3=C[C@H](O)[C@]12C`, the pIC50 is 5.35 in data set [1], 5.34 in data set [3], 5.11 in data set [5] and 5.48 in data set [6]. Further, the result in data set [2] was inactive. Besides, the Activity entry in data set [4] is “Toxic”.

With `COC(=O)CNC(=O)CC(C)(O)CC(=O)O[C@@H]1C[C@]2(C)C3=C(CC[C@H]2C(C)(C)[C@H]1O)[C@]1(C)CC[C@H]([C@H](C)CC[C@@H](O)C(C)(C)O)[C@@]1(C)[C@@H](O)C3` (some centres not stated), the pIC50 in data set [1] was below 4.52; in data set [3] it was 5.04; in data set [5] it was below 4.52; in data set [6], below 4.52. Besides, in data set [2], the result was inactive. Besides, the Activity result in data set [4] was “Toxic”.
